PfGluPho inh: PfG6PD enzyme inhibitors, primary screen, biochemical, fluorescence intensity, uHTS; glucose-6-phosphate dehydrogenase-6-phosphogluconolactonase (Plasmodium falciparum 3D7); PfGluPho enzyme, NADPH resazurin-diaphorase fluorescence; inhibition, % at 20 µM; hit rate 0.78% among 350,000; AID 504690, 2011;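 active means inhibition reaching at least a set limit at 20 µM in the primary screen, cut at about 59% in these data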
A3A deaminase: APOBEC3A ssDNA deaminase inhibitors, primary screen, selectivity assay for APOBEC3G inhibitor project, biochemical, FAM/TAMRA oligo cleavage fluorescence; DNA dC->dU-editing enzyme APOBEC-3A (Homo sapiens), P31941; recombinant A3A, FAM/TAMRA ssDNA deamination fluorescence; inhibition, % at 20 µM; hit rate 0.41% among 330,000; AID 493011, 2011;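 active means at least 40% inhibition at 20 µM here, with at most 30% in a related deaminase screen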
Target sequence (P31941 whole entry, looked up): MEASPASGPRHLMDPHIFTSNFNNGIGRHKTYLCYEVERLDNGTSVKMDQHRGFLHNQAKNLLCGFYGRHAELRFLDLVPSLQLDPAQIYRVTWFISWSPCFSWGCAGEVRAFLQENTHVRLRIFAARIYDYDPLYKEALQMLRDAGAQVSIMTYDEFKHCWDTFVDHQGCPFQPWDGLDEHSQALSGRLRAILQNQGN
UBC9 SUMO inh: inhibitors of in vitro SUMOylation cascade, primary screen, biochemical, HTRF, uHTS | HTRF SUMOylation assay, SAE1/SAE2 + UBC9 | inhibition, % at 35 µM | hit rate 0.36% among 290,000 | AID 2006, 2009; in the data active means inhibition above about 50%, passing the limit was not always enough
APOBEC3G inh: APOBEC3G DNA deaminase inhibitors, primary screen, biochemical, fluorescence, single-stranded DNA substrate, uHTS | DNA dC->dU-editing enzyme APOBEC-3G (Homo sapiens), Q9HC16 | recombinant A3G, ssDNA deamination FAM/TAMRA fluorescence | inhibition, % at 20 µM | hit rate 0.28% among 330,000 | AID 493012, 2011;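 active means inhibition of at least 40% at 20 µM, with no more than 30% in the related APOBEC3A deaminase screen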
HKDC1 inh: HKDC1 hexokinase inhibitors, primary screen, biochemical, fluorescence, uHTS | AID 493160, 2011 | Q2TB90 | recombinant HKDC1, G6PDH/diaphorase resazurin coupled fluorescence | inhibition, % at 20 µM | hit rate 0.16% among 340,000;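 active means inhibition above about 35% when tested at 20 µM, limit read from the data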
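test system = in-house recombinant HK5 (HKDC1) enzyme | amount = HKDC1 at 5 µg/mL | control set = DMSO-enzyme wells negative, buffer-substituted wells positive | compound = one dose of 20 µM, 1% DMSO | schedule = reaction time 90 min, room temperature, protected from light | technique = resorufin fluorescence at 613 nm | reagent = glucose with 1 mM ATP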
PfM18AAP inh: PfM18AAP inhibitors, malaria aminopeptidase, primary screen, biochemical, QFRET, recombinant enzyme; hit rate 1.2% among 290,000; inhibition, % at 7.35 µM; M18 aspartyl aminopeptidase (Plasmodium falciparum 3D7); H-Glu-NHMec fluorogenic cleavage;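 active means inhibition above the campaign mean inhibition over all tested compounds plus 3 SD, cut at about 28% in these data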
APOBEC3G confirm: APOBEC3G deaminase inhibitor retest, confirmation, biochemical, fluorescence, single-stranded DNA substrate, single concentration; shares compounds with APOBEC3G inh; recombinant A3G ssDNA deaminase, UDG/FAM-TAMRA fluorescence; hit rate 72% among 890; inhibition, % at 20 µM; AID 493152, 2011;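 active means inhibition reaching a set limit in any replicate at 20 µM, the limit being 80% of the first screen's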
UDG ctr A3G: E. coli UDG inhibitors, confirmation, counter-screen for APOBEC3G inhibitor project, biochemical, single concentration, fluorescence, FAM/TAMRA oligo; shares compounds with APOBEC3G inh; UDG counterscreen; inhibition, % at 20 µM; 710 tested, under 10 active; AID 504715, 2011;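 active means compounds giving 40% or more inhibition at 20 µM in any one of the three replicates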;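 further: inhibitors lower the FAM signal released by uracil excision and alkaline cleavage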
Target sequence (P12295 whole entry, looked up): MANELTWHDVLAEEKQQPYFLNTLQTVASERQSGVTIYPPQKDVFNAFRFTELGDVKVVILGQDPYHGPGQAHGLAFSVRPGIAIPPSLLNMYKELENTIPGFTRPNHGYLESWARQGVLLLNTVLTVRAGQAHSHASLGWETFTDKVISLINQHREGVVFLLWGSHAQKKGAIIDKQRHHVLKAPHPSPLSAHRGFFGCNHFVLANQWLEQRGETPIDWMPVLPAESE
Hits are given with their value; . = inactive; / = no result shown; ! = not confirmed by another sample. In the library only some 2.4% were active in any assay of this set; here they are far more common.

SMILES	PfGluPho inh	A3A deaminase	UBC9 SUMO inh	APOBEC3G inh	HKDC1 inh	PfM18AAP inh	APOBEC3G confirm	UDG ctr A3G
O=C(O)c1ccc(-c2nc(-c3ccccc3)c(-c3cccs3)[nH]2)cc1	.	.	.	.	.	.	/	/
COc1cccc(/C=N/n2c(-c3cc(C)[nH]n3)n[nH]c2=S)c1OC	.	.	.	43	.	.	85	.
O=c1[nH]c(SCc2n[nH]c(=S)n2-c2ccccc2)nc2ccccc12	.	.	.	60	.	.	86	.
COc1cccc(OCc2cc(/C=N/NC(=O)c3ccn[nH]3)ccc2OC)c1	.	.	.	46	.	.	.	/
O=C(CNc1cc(S(=O)(=O)N2CCOCC2)ccc1N1CCOCC1)Nc1cccc(C(F)(F)F)c1	.	.	/	41	.	/	.	/
Cc1ccc(C(=O)c2ccc(C)cc2)cc1	.	.	.	.	.	.	/	/
CC1(C)S[C@@H]2[C@H](NC(=O)[C@H](N)c3ccccc3)C(=O)N2[C@H]1C(=O)O	.	.	.	75!	.	.	42	.
C=CCCC(=O)Nc1ccc(Br)cn1	.	.	.	55	.	.	.	/
CCn1ncc(/C=N\NC(=O)c2ccc3c(c2)c(C)c(C)n3Cc2ccccc2)c1C	.	.	.	70	.	.	.	.
Cc1nc2c3ccccc3nc(SCC(=O)N3CC(C)CC(C)C3)n2n1 (stereo unspecified)	.	.	.	.	.	.	/	/
Cc1ccc(O)c(CP(=O)(c2ccccc2)c2ccccc2)c1	.	.	.	.	.	.	/	/
COCCNC(=O)c1ccc2c(=O)n(Cc3ccco3)c(SCC(=O)Nc3ccc(OC)cc3OC)nc2c1	.	.	.	.	.	.	/	/
S=c1nc(-c2ccccc2)n(-c2ccccc2)[nH]1	.	.	.	48	.	30	87	.
COc1cccc(/C=N/n2c(-c3n[nH]c4c3CCC4)n[nH]c2=S)c1OC	.	.	.	62	.	.	70	.
CC(=O)Oc1ccc(N(C(C)=O)S(=O)(=O)c2ccc(C)cc2C)c2ccccc12	.	.	.	.	.	.	/	/
Cc1ccc(Nc2nc(-c3ccccc3)c(CC(=O)O)s2)cc1	.	.	.	.	.	.	/	/
COc1ccccc1-c1n[nH]c(=S)n1-c1ccccc1	.	.	.	40	.	.	69	.
S=c1[nH]ncn1/N=C/c1ccc(Br)cc1	.	.	.	44	.	.	100	.
O=C(O)c1c[nH]c2ccc(S(=O)(=O)N3CCN(c4ccc(F)cc4)CC3)cc2c1=O	.	.	.	.	.	.	/	/
CCOc1ccc(-n2c(N)c(C(=O)NCc3cccnc3)sc2=S)cc1	.	.	.	.	.	.	/	/
Cc1ccc(NC(=O)CSc2ccccc2)cc1S(=O)(=O)N1CCCCC1	.	.	/	.	.	/	/	/
CCn1c(CSc2nc3ccccc3s2)n[nH]c1=S	.	.	.	47	.	.	59	.
O=C1C=C(Nc2ccc(O)cc2)C(=O)c2ccccc21	.	.	.	.	.	.	/	/
Oc1cccc2cc3cccc(O)c3c(O)c12	.	.	.	55	.	.	62	.
CC(C)[C@H](N)c1nnc2n1N=C(c1ccc(Cl)cc1)CS2	.	.	.	.	.	.	/	/
CN1CCC(=C(c2ccc(Cl)cc2)c2ccccn2)CC1	.	.	.	.	.	.	/	/
Cc1nn(C)cc1-c1n[nH]c(=S)n1-c1ccc(Cl)cc1	.	.	.	.	.	30	/	/
